Assay results reported in ChEMBL document CHEMBL1687936, “Radiosynthesis and biological evaluation of L- and D-S-(3-[18F]fluoropropyl)homocysteine for tumor imaging using positron emission tomography” (J Med Chem, 2011).

Assays:
A-375 = test: Drug uptake in human A375 cells in presence of amino acid transport system A inhibitor MeAIB; format: ADME, cell-based
Procedure, shortened: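 Cells were prepared as for the uptake assay and preincubated at 37 °C with inhibitor at 12.5 mmol/L in PBS; controls received PBS. 0.37 MBq [18F]tracer was added and incubated 30 min at 37 °C. Cells were washed cold, lysed and γ-counted. Uptake is given as % of the control group, n = 3.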

Brain [1] = test: Metabolic stability in brain of BALB/c nude mouse xenografted with human A375 cells assessed as radioactivity after 1 hrs by HPLC analysis; format: ADME, tissue-based, A-375; settings: in vivo
Procedure, shortened: (§1)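 A375-tumored Balb/c nude mice received 18-20 MBq tracer iv. Plasma and urine were spiked with unlabeled FPHCys and KF and injected directly; tissues were sonicated in saline with carrier and centrifuged at 6000g. Radio-HPLC on C18 with methanol/phosphate buffer pH 6 gave intact fraction as authentic peak over total activity, at 0.25, 1 and 2 h.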

Spleen [2] = test: Biodistribution in spleen of BALB/c nude mouse xenografted with human A375 cells at 0.8 to 1 MBq, iv after 15 mins by gamma-counter; format: ADME, organism-based, A-375; settings: in vivo, 0.25 h
Procedure, shortened: (§2)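 Female Balb/c nude mice with s.c. A375 flank tumors, studied 26 days after tumor induction. Tracer 0.8-1 MBq in 100 μL saline given i.v. Groups of n = 5 killed at 15, 30, 60 and 120 min. Organs weighed and counted in a γ-counter against dilutions of the injected dose. Values are % ID/g wet tissue, mean ± SD.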

Spleen [3] = test: Biodistribution in spleen of BALB/c nude mouse xenografted with human A375 cells at 0.8 to 1 MBq, iv after 30 mins by gamma-counter; format: ADME, organism-based, A-375; settings: in vivo, 0.5 h; procedure, shortened: as §2
Spleen [4] = test: Biodistribution in spleen of BALB/c nude mouse xenografted with human A375 cells at 0.8 to 1 MBq, iv after 60 mins by gamma-counter; format: ADME, organism-based, A-375; settings: in vivo, 1 h; procedure, shortened: as §2
Kidney [5] = test: Biodistribution in kidney of BALB/c nude mouse xenografted with human A375 cells at 0.8 to 1 MBq, iv after 15 mins by gamma-counter; format: ADME, organism-based, A-375; settings: in vivo, 0.25 h; procedure, shortened: as §2
Kidney [6] = test: Biodistribution in kidney of BALB/c nude mouse xenografted with human A375 cells at 0.8 to 1 MBq, iv after 60 mins by gamma-counter; format: ADME, organism-based, A-375; settings: in vivo, 1 h; procedure, shortened: as §2
Kidney [7] = test: Biodistribution in kidney of BALB/c nude mouse xenografted with human A375 cells at 0.8 to 1 MBq, iv after 120 mins by gamma-counter; format: ADME, organism-based, A-375; settings: in vivo, 2 h; procedure, shortened: as §2
Muscle tissue [8] = test: Biodistribution in muscle of BALB/c nude mouse xenografted with human A375 cells at 0.8 to 1 MBq, iv after 15 mins by gamma-counter; format: ADME, organism-based, A-375; settings: in vivo, 0.25 h; procedure, shortened: as §2
Muscle tissue [9] = test: Biodistribution in muscle of BALB/c nude mouse xenografted with human A375 cells at 0.8 to 1 MBq, iv after 60 mins by gamma-counter; format: ADME, organism-based, A-375; settings: in vivo, 1 h; procedure, shortened: as §2
Muscle tissue [10] = test: Biodistribution in muscle of BALB/c nude mouse xenografted with human A375 cells at 0.8 to 1 MBq, iv after 120 mins by gamma-counter; format: ADME, organism-based, A-375; settings: in vivo, 2 h; procedure, shortened: as §2
Bone [11] = test: Biodistribution in bone of BALB/c nude mouse xenografted with human A375 cells at 0.8 to 1 MBq, iv after 15 mins by gamma-counter; format: ADME, organism-based, Bone element, A-375; settings: in vivo, 0.25 h; procedure, shortened: as §2
Bone [12] = test: Biodistribution in bone of BALB/c nude mouse xenografted with human A375 cells at 0.8 to 1 MBq, iv after 30 mins by gamma-counter; format: ADME, organism-based, Bone element, A-375; settings: in vivo, 0.5 h; procedure, shortened: as §2
Bone [13] = test: Biodistribution in bone of BALB/c nude mouse xenografted with human A375 cells at 0.8 to 1 MBq, iv after 60 mins by gamma-counter; format: ADME, organism-based, Bone element, A-375; settings: in vivo, 1 h; procedure, shortened: as §2
Lung [14] = test: Biodistribution in lungs of BALB/c nude mouse xenografted with human A375 cells at 0.8 to 1 MBq, iv after 30 mins by gamma-counter; format: ADME, organism-based, A-375; settings: in vivo, 0.5 h; procedure, shortened: as §2
Lung [15] = test: Biodistribution in lungs of BALB/c nude mouse xenografted with human A375 cells at 0.8 to 1 MBq, iv after 60 mins by gamma-counter; format: ADME, organism-based, A-375; settings: in vivo, 1 h; procedure, shortened: as §2
Lung [16] = test: Biodistribution in lungs of BALB/c nude mouse xenografted with human A375 cells at 0.8 to 1 MBq, iv after 120 mins by gamma-counter; format: ADME, organism-based, A-375; settings: in vivo, 2 h; procedure, shortened: as §2
Heart [17] = test: Biodistribution in heart of BALB/c nude mouse xenografted with human A375 cells at 0.8 to 1 MBq, iv after 30 mins by gamma-counter; format: ADME, organism-based, A-375; settings: in vivo, 0.5 h; procedure, shortened: as §2
Heart [18] = test: Biodistribution in heart of BALB/c nude mouse xenografted with human A375 cells at 0.8 to 1 MBq, iv after 60 mins by gamma-counter; format: ADME, organism-based, A-375; settings: in vivo, 1 h; procedure, shortened: as §2
Brain [19] = test: Biodistribution in brain of BALB/c nude mouse xenografted with human A375 cells at 0.8 to 1 MBq, iv after 15 mins by gamma-counter; format: ADME, organism-based, A-375; settings: in vivo, 0.25 h; procedure, shortened: as §2
Brain [20] = test: Biodistribution in brain of BALB/c nude mouse xenografted with human A375 cells at 0.8 to 1 MBq, iv after 30 mins by gamma-counter; format: ADME, organism-based, A-375; settings: in vivo, 0.5 h; procedure, shortened: as §2
Pancreas [21] = test: Biodistribution in pancreas of BALB/c nude mouse xenografted with human A375 cells at 0.8 to 1 MBq, iv after 120 mins by gamma-counter; format: ADME, organism-based, A-375; settings: in vivo, 2 h; procedure, shortened: as §2
Blood [22] = test: Biodistribution in blood of BALB/c nude mouse xenografted with human A375 cells at 0.8 to 1 MBq, iv after 60 mins by gamma-counter; format: ADME, organism-based, A-375; settings: in vivo, 1 h; procedure, shortened: as §2
Blood [23] = test: Biodistribution in blood of BALB/c nude mouse xenografted with human A375 cells at 0.8 to 1 MBq, iv after 120 mins by gamma-counter; format: ADME, organism-based, A-375; settings: in vivo, 2 h; procedure, shortened: as §2
[24] = Biodistribution in tumor of BALB/c nude mouse xenografted with human A375 cells at 0.8 to 1 MBq, iv after 15 mins by gamma-counter; format: ADME, organism-based, Neoplasm, A-375; settings: in vivo, 0.25 h; procedure, shortened: as §2
[25] = Metabolic stability in human A375 cells xenografted in BALB/c nude mouse assessed as radioactivity after 0.25 to 2 hrs by HPLC analysis; format: ADME, cell-based, A-375; settings: in vivo; procedure, shortened: as §1
Brain [26] = test: Metabolic stability in brain of BALB/c nude mouse xenografted with human A375 cells assessed as radioactivity after 0.25 to 1 hrs by HPLC analysis; format: ADME, tissue-based, A-375; settings: in vivo; procedure, shortened: as §1
Urinary bladder = test: Biodistribution in bladder of BALB/c nude mouse xenografted with human A375 cells after 60 mins by PET/CT imaging; format: ADME, organism-based, A-375; settings: in vivo, 1 h
Procedure, shortened: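 Female Balb/c nude mice with A375 tumors (1×10^6 cells in Ca/Mg-free PBS injected s.c. in left flank at 6 weeks old). Mice under isoflurane in oxygen. 10 min CT scan, then 18-20 MBq tracer in 100 μL saline given i.v. with a 2 h PET acquisition. Coronal images at 60 min postinjection; n = 3.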

Plasma = test: Drug level in plasma of BALB/c nude mouse xenografted with human A375 cells assessed as radioactivity in protein fractions after 0.25 to 2 hrs; format: ADME, cell-free, A-375; settings: in vivo
Procedure, shortened: (§3)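 Female Balb/c nude mice bore subcutaneous A375 flank tumors and received 18-20 MBq tracer iv. Plasma or tissue was sonicated in 10% TCA with unlabeled FPHCys and KF, then centrifuged at 6000g; the pellet was re-extracted twice. Protein-bound fraction is pellet versus supernatant radioactivity, sampled at 0.25, 1 and 2 h.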

Pancreas [27] = test: Drug level in pancreas extract of BALB/c nude mouse xenografted with human A375 cells assessed as radioactivity in protein fraction after 0.25 to 2 hrs; format: ADME, tissue-based, A-375; settings: in vivo; procedure, shortened: as §3
[28] = Drug level in tumor extract of BALB/c nude mouse xenografted with human A375 cells assessed as radioactivity in protein fraction after 0.25 to 2 hrs; format: ADME, Neoplasm, A-375; settings: in vivo; procedure, shortened: as §3

SMILES	Drug uptake (A-375)	Stability (Brain [1]) [%]	Drug uptake (Spleen [2]) [% ID/g]	Drug uptake (Spleen [3]) [% ID/g]	Drug uptake (Spleen [4]) [% ID/g]	Drug uptake (Kidney [5]) [% ID/g]	Drug uptake (Kidney [6]) [% ID/g]	Drug uptake (Kidney [7]) [% ID/g]	Drug uptake (Muscle tissue [8]) [% ID/g]	Drug uptake (Muscle tissue [9]) [% ID/g]	Drug uptake (Muscle tissue [10]) [% ID/g]	Drug uptake (Bone [11]) [% ID/g]	Drug uptake (Bone [12]) [% ID/g]	Drug uptake (Bone [13]) [% ID/g]	Drug uptake (Lung [14]) [% ID/g]	Drug uptake (Lung [15]) [% ID/g]	Drug uptake (Lung [16]) [% ID/g]	Drug uptake (Heart [17]) [% ID/g]	Drug uptake (Heart [18]) [% ID/g]	Drug uptake (Brain [19]) [% ID/g]	also measured
Cl.N[C@H](CCSCCC[18F])C(=O)O	Active	90	4.24	2.83	0.95	12.2	2.75	1.04	2.12	1.44	0.63	2.55	2.29	1.63	2.84	1.55	0.85	3.05	1.16	1.53	Drug uptake (Brain [20]): 1.56 % ID/g; Drug uptake (Pancreas [21]): 1.43 % ID/g; Drug uptake (Blood [22]): 0.89 % ID/g; Drug uptake (Blood [23]): 0.89 % ID/g; Drug uptake [24]: 6.01 % ID/g; Stability [25]: 82%; Stability (Brain [26]): 85%; Drug uptake (Urinary bladder): Active; Drug uptake (Plasma): 1%; Drug uptake (Pancreas [27]): 1%; Drug uptake [28]: 1%
Cl.N[C@@H](CCSCCC[18F])C(=O)O	Active	90	5.05	4.18	2.11	15.4	5.96	3.92	4.12	2.52	1.52	3.33	3.5	2.31	5.07	2.62	1.63	4.2	2.32	3.13	Drug uptake (Brain [20]): 2.57 % ID/g; Drug uptake (Pancreas [21]): 3.77 % ID/g; Drug uptake (Blood [22]): 2.32 % ID/g; Drug uptake (Blood [23]): 1.38 % ID/g; Drug uptake [24]: 9.41 % ID/g; Stability [25]: 82%; Stability (Brain [26]): 85%; Drug uptake (Urinary bladder): Active; Drug uptake (Plasma): 1%; Drug uptake (Pancreas [27]): 1%; Drug uptake [28]: 1%
